This is an account of results in ChEMBL document CHEMBL4011632, “Design, Synthesis, and Evaluation of Thiazolidine-2,4-dione Derivatives as a Novel Class of Glutaminase Inhibitors” (J Med Chem, 2017).

Each structure is given as a SMILES string. The source made the active and inactive calls. The calls are words filed in the database; no cut-off is given here.

Data set [1] deals with ASPC1. The data set can be described thus: Anticlonogenic activity against human Aspc-1 cells at 2 uM after 21 days by crystal violet staining based assay relative to control. It counts as functional. Conditions: ASPC1, 504 h. Put shortly: (§1)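 Anchorage-dependent colony formation: AsPC-1 cells seeded at 1000 cells/well in six-well plates and treated with compound. Colony formation is expressed as percent of vehicle treatment. Mean ± SD from at least three independent experiments, each in duplicate.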

Data set [2] deals with ASPC1. The data set can be described thus: Anticlonogenic activity against human Aspc-1 cells at 10 uM after 21 days by crystal violet staining based assay relative to control. Conditions: ASPC1, 504 h. It counts as functional. Put shortly: as §1
The test system of data set [3] is ASPC1. As to the kind of experiment: Growth inhibition of human Aspc-1 cells after 72 hrs by MTS assay. It counts as functional, cell-based. To be noted: ASPC1, 72 h. Put shortly:
(§2)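 Growth inhibition by MTS viability read-out. Cells seeded in 96-well plates at 4000/well (AsPC-1) or 8500/well (MDA-MB-231). Mean ± SD from at least three independent experiments, each in duplicate.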

Another data set relates to MDA-MB-231. The data set can be described thus: Growth inhibition of human MDA-MB-231 cells after 72 hrs by MTS assay. It counts as functional, cell-based. To be noted: MDA-MB-231, 72 h. Put shortly:
as §2
A general note: Tetrazolium assays rely on reduction of a dye to a coloured formazan, in cell work by metabolically active cells.

The target in data set [4] is T1, Glutaminase liver isoform, mitochondrial (Homo sapiens) (UniProt Q9UI32).
T1 sequence (whole entry): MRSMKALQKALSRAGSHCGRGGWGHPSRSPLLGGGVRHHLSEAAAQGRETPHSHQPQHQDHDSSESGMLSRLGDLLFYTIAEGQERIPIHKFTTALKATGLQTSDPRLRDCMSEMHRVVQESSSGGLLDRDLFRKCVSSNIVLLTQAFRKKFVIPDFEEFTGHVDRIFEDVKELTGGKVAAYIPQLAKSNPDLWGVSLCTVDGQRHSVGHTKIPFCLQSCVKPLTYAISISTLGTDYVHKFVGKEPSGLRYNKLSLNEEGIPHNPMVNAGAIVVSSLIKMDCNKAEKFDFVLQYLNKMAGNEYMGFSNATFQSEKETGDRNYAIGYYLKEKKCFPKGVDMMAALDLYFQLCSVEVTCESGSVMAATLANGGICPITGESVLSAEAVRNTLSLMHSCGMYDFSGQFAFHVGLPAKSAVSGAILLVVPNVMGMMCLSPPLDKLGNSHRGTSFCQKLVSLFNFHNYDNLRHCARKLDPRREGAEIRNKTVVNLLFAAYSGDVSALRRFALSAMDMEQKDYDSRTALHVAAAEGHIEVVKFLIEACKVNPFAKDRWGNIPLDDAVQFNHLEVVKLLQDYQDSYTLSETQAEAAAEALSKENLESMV
The data set can be described thus: Inhibition of human GLS2 in GLS1 deficient human Aspc-1 cells assessed as decrease in cellular glutamate production at 3.13 to 100 uM after 4 hrs by amplex red glutamic acid assay. Summed up:
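GLS-knockout AsPC-1 cells made with GLS-KO ZFN mRNA, single-cell cloned, and grown in glutamine-free RPMI 1640 with 10% FBS. Cells seeded at 30 000/well and grown 24 h at 37 °C. Treated 4 h with 1% DMSO vehicle or 3.13−100 μM inhibitor, washed with PBS, and lysed in NP-40 buffer (4 °C, 20 min). Lysate glutamate measured by Amplex Red. Three independent experiments in duplicate.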

The nature of data set [5]: Terminal half life in Sprague-Dawley rat at 2 mg/kg, iv by HPLC-MS analysis. Format: ADME, organism-based. Conditions: in vivo, read-out: beta t1/2 (converted). Summed up:
(§3)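 Male rats (330−380 g, 9−10 weeks old), jugular-vein cannulated 1 day before dosing, n = 3. Dosed iv in DMA/PEG400 (20%/80%, v/v) or po in 1% CMC/0.5% Tween-80. Blood (100 μL) drawn at 0, 2 min, 5 min (iv only), 15 and 30 min, and 1, 2, 4, 6, 8 and 24 h. Plasma measured by LC-MS/MS; parameters from noncompartmental analysis.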

A short description of data set [6]: Terminal half life in Sprague-Dawley rat at 10 mg/kg, po by HPLC-MS analysis. Format: ADME, organism-based. To be noted: in vivo, read-out: beta t1/2 (converted). Put shortly: as §3
The nature of data set [7]: Volume of distribution at steady state in Sprague-Dawley rat at 2 mg/kg, iv by HPLC-MS analysis. It counts as ADME, organism-based. To be noted: in vivo, read-out: Vdss. Put shortly:
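Male rats (330−380 g, 9−10 weeks old), quarantined 1 week, jugular-vein cannula implanted 1 day before dosing; n = 3. Single iv dose in DMA/PEG400 (20%/80%, v/v). Blood (100 μL) was drawn via cannula at 0, 2, 5, 15, 30 min and 1, 2, 4, 6, 8, 24 h and kept on ice. Plasma was analysed by HPLC−MS/MS. Vss came from noncompartmental analysis.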

Data set [8] is described as follows: Cmax in Sprague-Dawley rat at 10 mg/kg, po by HPLC-MS analysis. Conditions: in vivo. On the set-up: dose 10 mg/kg, route oral. It counts as ADME, organism-based. Put shortly:
as §3

A short description of data set [9]: Tmax in Sprague-Dawley rat at 10 mg/kg, po by HPLC-MS analysis. Format: ADME, organism-based. To be noted: in vivo. Summed up: as §3
The nature of data set [10]: AUC (0 to infinity) in Sprague-Dawley rat at 2 mg/kg, iv by HPLC-MS analysis. It counts as ADME, organism-based. The arrangement: dose 2 mg/kg, route intravenous, time infinity. To be noted: in vivo. Summed up:
as §3

A short description of data set [11]: AUC (0 to infinity) in Sprague-Dawley rat at 10 mg/kg, po by HPLC-MS analysis. Conditions: in vivo. The arrangement: dose 10 mg/kg, time infinity, route oral. It counts as ADME, organism-based. Put shortly: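 Male rats (330−380 g, 9−10 weeks old), jugular-vein cannulated 1 day before dosing, n = 3. Oral dose given in 1% CMC/0.5% Tween-80. Blood (100 μL) taken via cannula at 0, 15 and 30 min and 1, 2, 4, 6, 8 and 24 h, kept on ice. Plasma analysed by HPLC−tandem MS. Parameters from noncompartmental analysis.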

Data set [12] in a line: Oral bioavailability in Sprague-Dawley rat at 10 mg/kg by HPLC-MS analysis. Format: ADME, organism-based. To be noted: in vivo. Summed up:
as §3

For data set [13], the system named is ASPC1. As to the kind of experiment: Antitumor activity against human Aspc-1 cells xenografted in Balb/cAnN.Cg-Foxn1nu/CrlNarl mouse assessed as tumor growth inhibition at 25 mg/kg, ip once daily administered for 5 days followed by 2 days without dosing for 43 days relative to control. To be noted: read-out: TGI. It counts as functional. Put shortly:
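Male nude mice (7−8 weeks, 18−22 g) received 4.5 × 10^6 AsPC-1 cells sc in the right flank, in HBSS mixed 1:1 with Matrigel. Mice were randomized once mean tumor reached ~100 mm3 (day 1). Dosing was ip once daily, 5 days on/2 days off, with 2% DMSO/PBS as vehicle. Tumors were measured twice weekly, V = ab²/2. %TGI = [1 − ((Tt − T0)/(Ct − C0))] × 100 from median volumes; Student's t test.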
In general terms: In xenograft studies the graft and the host belong to different species.

Data set [14] can be described thus: Inhibition of recombinant human His-tagged KGA S384A mutant expressed in Escherichia coli BL21(DE3)pLysS using glutamine substrate preincubated for 10 mins followed by substrate addition measured after 60 mins.
A short description of data set [15]: Inhibition of recombinant human His-tagged KGA R387A mutant expressed in Escherichia coli BL21(DE3)pLysS using glutamine substrate preincubated for 10 mins followed by substrate addition measured after 60 mins.
Data set [16] can be described thus: Inhibition of recombinant human His-tagged KGA R387L mutant expressed in Escherichia coli BL21(DE3)pLysS using glutamine substrate preincubated for 10 mins followed by substrate addition measured after 60 mins.
A short description of data set [17]: Inhibition of recombinant human His-tagged KGA K507A mutant expressed in Escherichia coli BL21(DE3)pLysS using glutamine substrate preincubated for 10 mins followed by substrate addition measured after 60 mins.
Data set [18] deals with ASPC1. The data set can be described thus: Synergistic cytotoxicity against human Aspc-1 cells assessed as reduction in cell viability at ED50 in presence of doxorubicin by MTS assay. Format: functional. Summed up: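 AsPC-1 cells treated with compound combinations and viability read by MTS. Combination index at ED50, ED75 and ED90 calculated by the Chou−Talalay method. CI = 1 additive, <1 synergism, >1 antagonism. Representative of three independent experiments.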

As for `O=C(Cc1ccccc1)Nc1nnc(CCSCCc2nnc(NC(=O)Cc3ccccc3)s2)s1`, in the data set with ASPC1 [1], the inhibition at 2 µM turned out to be 41%. Further, in the data set with ASPC1 [2], testing at 10 µM gave an inhibition of 98%. Further, the IC50 with ASPC1 [3] amounted to 10.2 µM; in the data set on MDA-MB-231, 6.8 µM; in data set [14] it was 0.065 µM; in data set [15], 0.063 µM; in [16], 0.345 µM; in [17], 0.066 µM. In [4], the inhibition entry was “inactive”. Besides, the half-life is 5.3 h in data set [5] and 2 h in data set [6]. The Vd in data set [7] amounted to 8.8 L/kg. For the same compound, the maximum concentration (Cmax) in data set [8] is 0.04 µg/mL. Moreover, the Tmax in data set [9] was determined as 0.7 h. Further, the results for the AUC(0-inf) in data set [10] and in data set [11] were 0.636 µg·h/mL and 0.073 µg·h/mL, respectively. The compound also gave a bioavailability in [12] of 2%. The inhibition in vivo at 25 mg/kg in the data set on ASPC1 [13] was 55%. In addition, the CI with ASPC1 [18] is listed as 0.45 - 0.68.

The term inhibition denotes the relative decrease from the control value, in per cent. The IC50 is the concentration that inhibits the measured activity by half. Broadly, the Cmax is the peak of the concentration-time curve. As usually defined, the Tmax is the time from dosing to the highest level. Broadly, the AUC(0-inf) is the area under the concentration-time curve extrapolated to infinity. A higher AUC(0-inf) goes with more exposure. One may read the bioavailability as dose-corrected exposure relative to a reference, in per cent. A higher bioavailability goes with much systemic uptake.
